The text below walks through data of ChEMBL document CHEMBL1149274, “Stereochemical analysis of (hydroxyethyl)urea peptidomimetic inhibitors of gamma-secretase” (J Med Chem, 2004).

Broadly, the IC50 is the midpoint of a concentration-inhibition curve. The low end stands for inhibition by little substance, the high end for a need for much substance.

The target in test [1] is Gamma-secretase. Nature of the test: Inhibition of gamma secretase in CHO cells expressing human APP by ELISA. The format is cell-based. In short, it runs like this: (§1)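 CHO 7w cells stably expressing the 751-residue APP splice variant, grown to confluence in DMEM with 200 μg/mL G418. Compounds were added from DMSO stocks to a final 1% DMSO; vehicle-only wells served as controls. After 4 or 24 h, the medium was spun at 3000g for 5 min. Aβ40 and Aβ42 were measured by sandwich ELISA (capture 2G3/21F12, biotinylated 3D6 reporter, TMB read at 455 nm). Mean ± SD of three experiments.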
For orientation: In an ELISA, binding on a coated surface is turned into a signal by an enzyme label.

Test [2] concerns the target Gamma-secretase. As to the kind of experiment: Inhibition of gamma secretase isolated from HeLa cells by ELISA. The format is cell-free, Homo sapiens. Put shortly:
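HeLa membranes were washed in 0.1 M Na2CO3, pH 11.3, then solubilized in 1% CHAPSO. The preparation (0.2 mg protein/mL) was incubated with compound or DMSO and the C100Flag substrate at 37 °C for 0 or 4 h. Reactions were stopped with 0.5% SDS and boiling for 5 min. Aβ x-40 and x-42 products were measured by sandwich ELISA (capture 2G3/21F12, biotinylated 266 reporter).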

For test [3], the target named is Gamma-secretase. Nature of the test: Inhibition of gamma secretase in CHO cells expressing human APP after 24 hrs by ELISA. The format is cell-based. Put shortly: as §1
Test [4] deals with Gamma-secretase. Nature of the test: Inhibition of gamma secretase in CHO cells expressing human APP after 4 hrs by ELISA. The format is cell-based. Put shortly: as §1

On to `COC(=O)[C@H](NC(=O)[C@@H](C)NC(=O)N(Cc1ccccc1)C[C@@H](O)[C@@H](Cc1ccccc1)NC(=O)OC(C)(C)C)C(C)C`, for which the IC50 stood at 10 µM in test [1] and 3 µM in test [2].
As to `COC(=O)[C@@H](CC(C)C)NC(=O)[C@@H](CC(C)C)NC(=O)N(Cc1ccccc1)C[C@@H](O)[C@@H](Cc1ccccc1)NC(=O)OC(C)(C)C`, the IC50 in test [3] came to 9 µM; in test [1], 3 µM; in test [4] it was 3 µM; in test [2] it was 0.2 µM.
As to `COC(=O)[C@@H](CC(C)C)NC(=O)[C@@H](CC(C)C)NC(=O)N(Cc1ccccc1)C[C@H](O)[C@@H](Cc1ccccc1)NC(=O)OC(C)(C)C`, the IC50 in test [1] came to 8 µM; in test [2], 2 µM.
On to `COC(=O)[C@H](NC(=O)[C@@H](CC(C)C)NC(=O)N(Cc1ccccc1)C[C@H](O)[C@@H](Cc1ccccc1)NC(=O)OC(C)(C)C)C(C)C`, for which the results for the IC50 in test [1] and in test [2] were 10 µM and 3 µM, respectively.
For the compound `COC(=O)[C@H](CC(C)C)NC(=O)[C@H](CC(C)C)NC(=O)N(Cc1ccccc1)C[C@@H](O)[C@H](Cc1ccccc1)NC(=O)OC(C)(C)C`, the IC50 amounted to 9.4 µM in test [3], 0.6 µM in test [1], 0.6 µM in test [4] and 0.03 µM in test [2].
As for `COC(=O)[C@@H](CC(C)C)NC(=O)N(Cc1ccccc1)C[C@@H](O)[C@@H](Cc1ccccc1)NC(=O)OC(C)(C)C`, the results for the IC50 in test [1] and in test [2] were 15 µM and 6 µM, respectively.
The corresponding values for `COC(=O)[C@H](NC(=O)[C@H](NC(=O)N(Cc1ccccc1)C[C@@H](O)[C@@H](Cc1ccccc1)NC(=O)OC(C)(C)C)C(C)C)C(C)C` are 12 µM and 2 µM.
The corresponding values for `COC(=O)[C@@H](NC(=O)[C@H](CC(C)C)NC(=O)N(Cc1ccccc1)C[C@@H](O)[C@@H](Cc1ccccc1)NC(=O)OC(C)(C)C)C(C)C` are 0.4 µM and 0.01 µM.
`CC(C)C[C@H](NC(=O)[C@@H](CC(C)C)NC(=O)N(Cc1ccccc1)C[C@@H](O)[C@@H](Cc1ccccc1)NC(=O)OC(C)(C)C)C(=O)OC(C)(C)C`: the IC50 in test [3] came out at 7 µM; in test [4] it was 0.6 µM.
For the compound `COC(=O)[C@H](NC(=O)[C@H](CC(C)C)NC(=O)N(Cc1ccccc1)C[C@@H](O)[C@@H](Cc1ccccc1)NC(=O)OC(C)(C)C)C(C)C`, the IC50 in test [1] is 0.8 µM; in test [2], 0.08 µM.
The corresponding values for `COC(=O)[C@H](NC(=O)[C@H](CC(C)C)NC(=O)N(Cc1ccccc1)C[C@@H](O)[C@H](Cc1ccccc1)NC(=O)OC(C)(C)C)C(C)C` are 1 µM and 0.6 µM.
The corresponding values for `COC(=O)[C@@H](NC(=O)[C@@H](CC(C)C)NC(=O)N(Cc1ccccc1)C[C@@H](O)[C@H](Cc1ccccc1)NC(=O)OC(C)(C)C)C(C)C` are 0.8 µM and 0.06 µM.
`COC(=O)[C@@H](C)NC(=O)[C@@H](CC(C)C)NC(=O)N(Cc1ccccc1)C[C@@H](O)[C@@H](Cc1ccccc1)NC(=O)OC(C)(C)C`: the figures for the IC50 in test [1] and in test [2] were 7 µM and 2 µM, respectively.
As to `COC(=O)[C@H](NC(=O)[C@@H](Cc1ccccc1)NC(=O)N(Cc1ccccc1)C[C@@H](O)[C@@H](Cc1ccccc1)NC(=O)OC(C)(C)C)C(C)C`, the IC50 came to 24 µM in test [1] and 9 µM in test [2].
For `COC(=O)[C@H](NC(=O)[C@@H](CC(C)C)NC(=O)N(Cc1ccccc1)C[C@@H](O)[C@@H](Cc1ccccc1)NC(=O)OC(C)(C)C)C(C)C`, the IC50 came to 17 µM in test [3], 2 µM in test [1], 2 µM in test [4] and 0.1 µM in test [2].
Take `COC(=O)[C@H](NC(=O)[C@@H](CC(C)C)NC(=O)N(Cc1ccccc1)C[C@@H](O)[C@@H](Cc1ccccc1)NC(=O)[C@@H](C)NC(=O)OC(C)(C)C)C(C)C`: the figures for the IC50 in test [1] and in test [2] were 30 µM and 12 µM, respectively.
Regarding `COC(=O)[C@@H](NC(=O)[C@H](CC(C)C)NC(=O)N(Cc1ccccc1)C[C@@H](O)[C@H](Cc1ccccc1)NC(=O)OC(C)(C)C)C(C)C`, the IC50 came to 18 µM in test [3], 0.4 µM in test [1], 0.4 µM in test [4] and 0.01 µM in test [2].
For `COC(=O)[C@H](NC(=O)[C@@H](CC(C)C)NC(=O)N(Cc1ccccc1)C[C@@H](O)[C@@H](Cc1ccccc1)NC(=O)[C@@H](CC(C)C)NC(=O)OC(C)(C)C)C(C)C`, the IC50 in test [1] was determined as 2 µM; in test [2], 0.9 µM.
Regarding `COC(=O)[C@H](NC(=O)[C@@H](CC(C)C)NC(=O)N(Cc1ccccc1)C[C@@H](O)[C@@H](Cc1ccccc1)NC(=O)[C@H](NC(=O)OC(C)(C)C)C(C)C)C(C)C`, the IC50 turned out to be 7 µM in test [1] and 3 µM in test [2].
The corresponding values for `COC(=O)[C@@H](Cc1ccccc1)NC(=O)[C@@H](CC(C)C)NC(=O)N(Cc1ccccc1)C[C@@H](O)[C@@H](Cc1ccccc1)NC(=O)OC(C)(C)C` are 3 µM and 0.8 µM.
On to `COC(=O)[C@H](NC(=O)[C@@H](CC(C)C)NC(=O)N(CC(C)C)C[C@@H](O)[C@@H](Cc1ccccc1)NC(=O)OC(C)(C)C)C(C)C`, for which the IC50 in test [1] was determined as 5 µM; in test [2], 2 µM.
As to `COC(=O)[C@H](NC(=O)[C@@H](CC(C)C)NC(=O)N(Cc1ccccc1)C[C@@H](O)[C@@H](Cc1ccccc1)NC(=O)[C@@H](Cc1ccccc1)NC(=O)OC(C)(C)C)C(C)C`, the IC50 in test [1] was determined as 8 µM; in test [2] it was 2 µM.
Take `COC(=O)[C@H](NC(=O)[C@@H](CC(C)C)NC(=O)N(C)C[C@@H](O)[C@@H](Cc1ccccc1)NC(=O)OC(C)(C)C)C(C)C`: the IC50 in test [1] was determined as 12 µM; in test [2], 7 µM.
In the same order, the values of `COC(=O)[C@@H](NC(=O)[C@@H](CC(C)C)NC(=O)N(Cc1ccccc1)C[C@@H](O)[C@@H](Cc1ccccc1)NC(=O)OC(C)(C)C)C(C)C` are 8 µM and 0.8 µM.
As to `CC(C)C[C@H](NC(=O)N(Cc1ccccc1)C[C@@H](O)[C@H](Cc1ccccc1)NC(=O)OC(C)(C)C)C(=O)N[C@H](C(=O)OC(C)(C)C)C(C)C`, the IC50 was 6 µM in test [3] and 0.3 µM in test [4].
As for `COC(=O)[C@H](NC(=O)[C@@H](CC(C)C)NC(=O)N(Cc1ccccc1)C[C@@H](O)[C@H](Cc1ccccc1)NC(=O)OC(C)(C)C)C(C)C`, the IC50 was found to be 0.6 µM in test [1] and 0.03 µM in test [2].
As to `CC(C)C[C@@H](NC(=O)N(Cc1ccccc1)C[C@@H](O)[C@@H](Cc1ccccc1)NC(=O)OC(C)(C)C)C(=O)N[C@@H](C(=O)OC(C)(C)C)C(C)C`, the IC50 in test [3] is 6.2 µM; in test [4], 3 µM.
In the same order, the values of `CC(C)C[C@H](NC(=O)N(Cc1ccccc1)C[C@@H](O)[C@H](Cc1ccccc1)NC(=O)OC(C)(C)C)C(=O)N[C@H](CC(C)C)C(=O)OC(C)(C)C` are 5 µM and 0.4 µM.
Regarding `COC(=O)[C@H](NC(=O)[C@@H](CC(C)C)NC(=O)N(C[C@@H](O)[C@@H](Cc1ccccc1)NC(=O)OC(C)(C)C)C(C)C)C(C)C`, the values for the half-inhibitory concentration (IC50) in test [1] and in test [2] were 8 µM and 4 µM, respectively.
